Laboratory results from ChEMBL document CHEMBL4371071, “Muscarinic agonist, (±)-quinuclidin-3-yl-(4-fluorophenethyl)(phenyl)carbamate: High affinity, but low subtype selectivity for human M1 - M5 muscarinic acetylcholine receptors” (Bioorg Med Chem Lett, 2019).

What was measured:
[1] = biological target: T1, Muscarinic acetylcholine receptor M5 (Homo sapiens) (UniProt P08912); assay: Displacement of [3H]NMS from human M5 AChR expressed in CHO cell membranes at 100 uM after 1 to 2 hrs by liquid scintillation spectrometry method relative to control
T1 sequence (whole entry): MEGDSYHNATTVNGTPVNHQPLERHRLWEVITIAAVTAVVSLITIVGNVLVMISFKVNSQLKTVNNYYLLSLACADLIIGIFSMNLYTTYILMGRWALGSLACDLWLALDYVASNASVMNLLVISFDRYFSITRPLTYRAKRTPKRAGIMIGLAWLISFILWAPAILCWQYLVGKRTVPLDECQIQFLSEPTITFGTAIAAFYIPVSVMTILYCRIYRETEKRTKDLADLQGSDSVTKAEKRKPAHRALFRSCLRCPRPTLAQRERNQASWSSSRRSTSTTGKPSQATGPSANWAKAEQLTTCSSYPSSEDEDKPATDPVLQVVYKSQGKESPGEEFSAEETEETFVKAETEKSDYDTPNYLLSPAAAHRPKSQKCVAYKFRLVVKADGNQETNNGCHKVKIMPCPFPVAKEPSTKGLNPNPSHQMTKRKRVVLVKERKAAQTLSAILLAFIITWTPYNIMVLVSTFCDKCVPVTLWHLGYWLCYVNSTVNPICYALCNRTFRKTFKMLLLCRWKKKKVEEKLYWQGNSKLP
Procedure, shortened: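 CHO membranes expressing human M5 (10 µg protein/well) with 0.3 nM [3H]NMS and analog (1 nM–100 µM) in 50 mM Tris-HCl pH 7.4, 2 h at 25 °C. […] Filtered on GF/B, counted by scintillation. IC50 converted to Ki; three independent experiments in duplicate.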

[2] = biological target: T2, Muscarinic acetylcholine receptor M2 (Homo sapiens, UniProt P08172); assay: Displacement of [3H]NMS from human M2 AChR expressed in CHO cell membranes after 1 to 2 hrs by liquid scintillation spectrometry method
T2 sequence (P08172 whole entry): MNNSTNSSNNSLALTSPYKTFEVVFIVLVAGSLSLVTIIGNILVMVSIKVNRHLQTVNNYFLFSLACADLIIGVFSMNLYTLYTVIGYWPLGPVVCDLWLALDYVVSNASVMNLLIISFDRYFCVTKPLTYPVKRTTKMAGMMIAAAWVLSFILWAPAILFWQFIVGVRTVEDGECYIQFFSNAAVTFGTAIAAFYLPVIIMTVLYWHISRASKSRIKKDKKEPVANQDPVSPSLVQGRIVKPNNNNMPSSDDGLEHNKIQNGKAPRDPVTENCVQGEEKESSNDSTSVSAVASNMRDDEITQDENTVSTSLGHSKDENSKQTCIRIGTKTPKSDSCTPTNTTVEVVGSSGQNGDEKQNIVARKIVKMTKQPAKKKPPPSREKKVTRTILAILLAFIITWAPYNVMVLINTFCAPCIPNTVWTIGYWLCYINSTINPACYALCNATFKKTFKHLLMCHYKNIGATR
Procedure, shortened: (§1)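 CHO membranes expressing the human subtype (20 µg protein/well) with 0.3 nM [3H]NMS and analog (1 nM–100 µM) in 50 mM Tris-HCl pH 7.4, 2 h at 25 °C. […] Filtered on GF/B, washed, counted by scintillation. IC50 taken from curves to give Ki; three independent experiments in duplicate.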

[3] = biological target: T3, Muscarinic acetylcholine receptor M3 (Homo sapiens, UniProt P20309); assay: Displacement of [3H]NMS from human M3 AChR expressed in CHO cell membranes after 1 to 2 hrs by liquid scintillation spectrometry method; assay type: cell-based
Target sequence in this assay (P20309 whole entry): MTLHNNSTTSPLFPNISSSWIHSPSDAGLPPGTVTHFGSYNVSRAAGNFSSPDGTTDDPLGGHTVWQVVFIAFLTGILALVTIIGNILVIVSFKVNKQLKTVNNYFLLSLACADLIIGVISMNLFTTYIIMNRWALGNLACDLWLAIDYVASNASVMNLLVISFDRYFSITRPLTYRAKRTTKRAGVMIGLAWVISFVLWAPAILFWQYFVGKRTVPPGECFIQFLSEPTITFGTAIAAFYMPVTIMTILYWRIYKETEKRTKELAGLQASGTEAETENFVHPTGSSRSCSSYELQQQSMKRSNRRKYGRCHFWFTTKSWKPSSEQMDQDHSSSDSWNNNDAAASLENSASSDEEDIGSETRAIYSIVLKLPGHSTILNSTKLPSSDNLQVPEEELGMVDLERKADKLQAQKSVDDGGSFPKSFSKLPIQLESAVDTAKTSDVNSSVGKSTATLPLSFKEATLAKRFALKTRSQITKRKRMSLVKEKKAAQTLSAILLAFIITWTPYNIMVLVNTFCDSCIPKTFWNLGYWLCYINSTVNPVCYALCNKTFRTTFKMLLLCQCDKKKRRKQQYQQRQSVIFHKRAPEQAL

Homo sapiens [4] = species on record: Homo sapiens; assay: Selectivity ratio of Ki for displacement of [3H]NMS from human M2 AChR expressed in CHO cell membranes to Ki for displacement of [3H]NMS from human M3 AChR expressed in CHO cell membranes
[5] = biological target: T4, Muscarinic acetylcholine receptor M1 (Homo sapiens, UniProt P11229); assay: Displacement of [3H]NMS from human M1 AChR expressed in CHO cell membranes after 1 to 2 hrs by liquid scintillation spectrometry method; assay type: cell-based
T4 sequence (P11229 whole entry): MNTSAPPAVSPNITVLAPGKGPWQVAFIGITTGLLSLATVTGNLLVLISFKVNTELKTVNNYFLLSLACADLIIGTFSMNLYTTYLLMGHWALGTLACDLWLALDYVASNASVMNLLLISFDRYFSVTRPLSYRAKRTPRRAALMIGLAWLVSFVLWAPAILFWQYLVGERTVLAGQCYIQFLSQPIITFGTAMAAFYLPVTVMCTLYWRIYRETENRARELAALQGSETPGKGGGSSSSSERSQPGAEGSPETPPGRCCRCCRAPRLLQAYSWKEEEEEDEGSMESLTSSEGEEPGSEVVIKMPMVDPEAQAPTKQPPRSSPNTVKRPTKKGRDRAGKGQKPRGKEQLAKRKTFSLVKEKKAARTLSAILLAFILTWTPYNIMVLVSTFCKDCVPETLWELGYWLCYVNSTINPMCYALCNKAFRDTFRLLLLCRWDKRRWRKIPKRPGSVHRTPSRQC

[6] = biological target: T3, Muscarinic acetylcholine receptor M3; conditions: CHO, at 100 µM
Target sequence in this assay (P20309 whole entry, looked up): as the sequence (P20309 whole entry) above

[7] = biological target: T5, Muscarinic acetylcholine receptor M5 (Homo sapiens, UniProt P08912); assay: Displacement of [3H]NMS from human M5 AChR expressed in CHO cell membranes after 1 to 2 hrs by liquid scintillation spectrometry method
T5 sequence (P08912 whole entry): T1 sequence (whole entry)
Procedure, shortened: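 CHO membranes expressing human M5 (10 µg protein/well) with 0.3 nM [3H]NMS and analog (1 nM–100 µM) in 50 mM Tris-HCl pH 7.4, 2 h at 25 °C. Filtered on GF/B, counted by scintillation. IC50 converted to Ki; three independent experiments in duplicate.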

[8] = biological target: T6, Muscarinic acetylcholine receptor M2 (Homo sapiens) (UniProt P08172); assay: Displacement of [3H]NMS from human M2 AChR expressed in CHO cell membranes at 100 uM after 1 to 2 hrs by liquid scintillation spectrometry method relative to control
T6 sequence (whole entry): T2 sequence (P08172 whole entry)
Procedure, shortened: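 CHO membranes expressing the human subtype (20 µg protein/well) with 0.3 nM [3H]NMS and analog (1 nM–100 µM) in 50 mM Tris-HCl pH 7.4, 2 h at 25 °C. Filtered on GF/B, washed, counted by scintillation. IC50 taken from curves to give Ki; three independent experiments in duplicate.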

Homo sapiens [9] = species on record: Homo sapiens; assay: Selectivity ratio of Ki for displacement of [3H]NMS from human M1 AChR expressed in CHO cell membranes to Ki for displacement of [3H]NMS from human M5 AChR expressed in CHO cell membranes
[10] = biological target: T7, Muscarinic acetylcholine receptor M1 (Homo sapiens) (UniProt P11229); conditions: CHO, at 100 µM
T7 sequence (whole entry): T4 sequence (P11229 whole entry)

[11] = biological target: T8, Muscarinic acetylcholine receptor (Rattus norvegicus) (UniProt P08482+P08483+P08485+P08911+P10980); conditions: 10 uM
[12] = biological target: T8, Muscarinic acetylcholine receptor (Rattus norvegicus); conditions: 1 uM
[13] = biological target: T9, Muscarinic acetylcholine receptor M4 (Homo sapiens, UniProt P08173); assay: Displacement of [3H]NMS from human M4 AChR expressed in CHO cell membranes after 1 to 2 hrs by liquid scintillation spectrometry method
T9 sequence (P08173 whole entry): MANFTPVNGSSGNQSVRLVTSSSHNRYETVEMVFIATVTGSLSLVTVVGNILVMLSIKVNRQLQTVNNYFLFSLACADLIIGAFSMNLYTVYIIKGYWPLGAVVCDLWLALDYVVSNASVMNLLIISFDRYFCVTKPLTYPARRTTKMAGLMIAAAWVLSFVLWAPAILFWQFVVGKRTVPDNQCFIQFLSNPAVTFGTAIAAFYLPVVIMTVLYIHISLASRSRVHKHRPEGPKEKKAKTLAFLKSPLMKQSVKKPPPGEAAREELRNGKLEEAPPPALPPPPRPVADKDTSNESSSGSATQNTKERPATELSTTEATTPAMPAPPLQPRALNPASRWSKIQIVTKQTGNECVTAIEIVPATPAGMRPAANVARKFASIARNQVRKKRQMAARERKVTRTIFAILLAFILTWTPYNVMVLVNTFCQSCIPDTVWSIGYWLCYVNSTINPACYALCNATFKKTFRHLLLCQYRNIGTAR
Procedure, shortened: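 Human M4-expressing CHO membranes (20 µg protein/well) incubated 2 h at 25 °C with 0.3 nM [3H]NMS and analog (1 nM–100 µM) in 50 mM Tris–HCl pH 7.4. […] Filtered, washed, counted by scintillation. IC50 taken from inhibition curves, Ki from three independent duplicate experiments (mean ± SEM).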

[14] = biological target: T10, Muscarinic acetylcholine receptor M4 (Homo sapiens) (UniProt P08173); assay: Displacement of [3H]NMS from human M4 AChR expressed in CHO cell membranes at 100 uM after 1 to 2 hrs by liquid scintillation spectrometry method relative to control; procedure, shortened: as §1
T10 sequence (whole entry): T9 sequence (P08173 whole entry)

Structure (SMILES) | Imax [1] [%] | Ki [2] [nM] | Ki [3] [nM] | Ratio Ki (Homo sapiens [4]) | Ki [5] [nM] | Imax [6] [%] | Ki [7] [nM] | Imax [8] [%] | Ratio Ki (Homo sapiens [9]) | Imax [10] [%] | inhibition [11] [%] | inhibition [12] [%] | Ki [13] [nM] | Imax [14] [%]
COc1ccc(CCN(C(=O)OC2CN3CCC2CC3)c2ccccc2)cc1OC (racemic) | 99.8 | 350 | 60 | 5.7 | 95 | 99.7 | 65 | 98.6 | 1.5 | 100 |  |  |  | 
O=C(OCc1ccccc1)N(c1ccccc1)C1CN2CCC1CC2 (centres undefined) | 97.2 | 120 | 90 | 1.2 | 190 | 98.6 | 150 | 99.4 | 1.3 | 99.5 |  |  |  | 
CN1[C@@H]2C[C@H](OC(=O)[C@H](CO)c3ccccc3)C[C@H]1[C@@H]1O[C@@H]12 |  |  |  |  |  |  |  |  |  |  | 59 | 51 |  | 
COc1ccc(CCN(C(=O)OC2CN3CCC2CC3)c2ccccc2)cc1 (racemic) | 100 | 130 | 8 | 17.1 | 10 | 99.9 | 10 | 99.7 | 1 | 100 |  |  | 25 | 99.9
O=C(OCc1ccc2c(c1)OCO2)N(c1ccccc1)C1CN2CCC1CC2 (centres undefined) | 99.7 | 30 | 19 | 1.7 | 30 | 99.9 | 40 | 99.4 | 0.8 | 100 |  |  |  | 
O=C(OCc1ccc(Cl)c(Cl)c1)N(c1ccccc1)C1CN2CCC1CC2 (centres undefined) | 98.6 | 220 | 70 | 3.3 | 60 | 95.8 | 60 | 97.5 | 0.9 | 100 |  |  |  | 
O=C(OCCCc1ccc(Cl)c(Cl)c1)N(c1ccccc1)C1CN2CCC1CC2 (centres undefined) | 99.4 | 300 | 60 | 4.7 | 170 | 100 | 130 | 99.9 | 1.3 | 100 |  |  |  | 
